Results on five molecules are retold here after ChEMBL document CHEMBL1150115, “Bioactive abietane and seco-abietane diterpenoids from Salvia prionitis” (J Nat Prod, 2002).

Test [1] relates to Staphylococcus aureus. In words: Antibacterial activity against Staphylococcus aureus after 18 hrs by microdilution assay. It is filed as functional. The method in brief:
(§1)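 Broth microdilution in Mueller-Hinton broth, with cells at a set final CFU/mL density. Compounds dissolved in DMSO. Incubation at 37 °C for 18 h under aerobic conditions. Blank controls received a limited amount of DMSO under the same conditions. Read-out is MIC.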

Test [2] relates to Micrococcus luteus. Description: Antibacterial activity against Micrococcus luteus after 18 hrs by microdilution assay. The class given is functional. The method in brief:
as §1

Test [3] concerns the target T1, DNA topoisomerase 1 (Mus musculus, UniProt Q04750).
T1 sequence (Q04750 whole entry): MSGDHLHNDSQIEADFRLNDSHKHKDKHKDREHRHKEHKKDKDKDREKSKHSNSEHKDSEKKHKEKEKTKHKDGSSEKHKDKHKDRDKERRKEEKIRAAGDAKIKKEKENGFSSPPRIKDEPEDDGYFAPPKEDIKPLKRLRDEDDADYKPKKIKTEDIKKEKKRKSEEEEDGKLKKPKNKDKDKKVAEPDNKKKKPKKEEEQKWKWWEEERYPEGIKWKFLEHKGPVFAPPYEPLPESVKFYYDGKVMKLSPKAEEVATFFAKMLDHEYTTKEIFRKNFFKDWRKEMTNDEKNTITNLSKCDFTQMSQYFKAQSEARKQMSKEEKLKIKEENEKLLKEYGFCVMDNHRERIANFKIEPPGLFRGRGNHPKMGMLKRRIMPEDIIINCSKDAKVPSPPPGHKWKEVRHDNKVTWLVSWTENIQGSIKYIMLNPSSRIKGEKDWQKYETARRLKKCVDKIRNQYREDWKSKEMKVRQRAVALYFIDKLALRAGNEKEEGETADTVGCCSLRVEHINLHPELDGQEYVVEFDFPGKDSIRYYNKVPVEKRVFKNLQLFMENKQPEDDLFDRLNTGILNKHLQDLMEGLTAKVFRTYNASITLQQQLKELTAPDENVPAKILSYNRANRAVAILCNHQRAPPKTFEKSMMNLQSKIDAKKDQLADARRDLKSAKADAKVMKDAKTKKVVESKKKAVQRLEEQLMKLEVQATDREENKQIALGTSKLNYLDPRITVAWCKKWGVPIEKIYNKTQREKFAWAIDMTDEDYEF
Description: Inhibition of topoisomerase 1 extracted from mouse EAC cells assessed as inhibition of Escherichia coli pBR322 relaxation. It is filed as cell-free, Ehrlich.

The subject of test [4] is HL-60. In words: Cytotoxicity against human HL60 cells after 48 hr by MTT assay. It is filed as functional, cell-based.
Test [5] deals with MKN-28. In words: Cytotoxicity against human MKN28 cells after 48 hr by MTT assay. The class given is functional, cell-based.
Test [6] deals with SGC-7901. Description: Cytotoxicity against human SGC7901 cells after 48 hr by MTT assay. The class given is functional, cell-based.

Each structure is given as a SMILES string. Values after ≈ are worked out from the molar mass of the structure shown. Active and inactive are the calls of the source. The rule behind the calls is not given here.

In the case of `CC(C)C1=CC(=O)C([C@@]2(C)CCCC(C)(C)[C@@H]2CC=O)=CC1=O`, the MIC in test [1] stood at 20 µM (≈ 6.33 µg/mL); in test [2], 15 µM (≈ 4.75 µg/mL).

In the case of `Cc1ccc2c(c1CCCC(C)(C)O)C(=O)C(=O)C(C(C)C)=C2`, the IC50 in test [3] stood at 800 nM.

Take `Cc1ccc2cc(C(C)C)c(O)c3c2c1C(=O)OC3=O`: the outcome in test [4], in test [5] and in test [6] was inactive.

With `C=C(C)C1CCc2c(C)ccc3c2[C@]1(O)C(=O)C(C(C)C)=C3` (some centres not stated), the outcome in test [4], in test [5] and in test [6] was inactive.

In the case of `Cc1ccc2c(c1CCC(=O)C(C)(C)O)C(=O)C(=O)C(C(C)C)=C2`, the IC50 in test [4] (HL-60, 48 h) turned out to be 4600 nM; in test [5] (MKN-28, 48 h), 300 nM; in test [6] (SGC-7901, 48 h), 200 nM.
